In ChEMBL document CHEMBL3612020:
One block for each compound: values may come before it. Active and inactive are the calls of the source. The calls are words filed in the database; no cut-off is given here.

What was measured:
[1] = molecular target: T1, D-amino-acid oxidase (Homo sapiens, UniProt P14920); assay: Inhibition of recombinant human DAAO expressed in HEK cells using D-serine as substrate assessed as formation of alpha-keto acid, ammonia, […] after 20 mins by horseradish peroxidase/o-phenylenediamine-based assay; set-up: species or system HEK293
How it was run: (§1)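 Human DAAO from HEK cells: lysate in 50 mM Tris pH 8.5 with 100 µM FAD, sonicated, then ion-exchange purified with a 0–0.5 M NaCl gradient. […] Enzyme set to give 2.0 mOD/min uninhibited. Rate read as absorbance change at 411 nm. Mean ± SD of ≥4 experiments in most cases.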

[2] = Metabolic stability in mouse liver microsomes assessed as compound remaining at 5 uM after 60 mins by LC/MS/MS analysis in presence of NADPH; assay type: ADME; conditions: 1 h
How it was run: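 Mouse liver microsomes (0.5 mg/mL) with 5 µM test compound in 100 mM potassium phosphate pH 7.4 plus NADPH regenerating system (1.3 mM NADPH). Reaction started with microsomes, run in duplicate for 60 min, quenched with cold acetonitrile containing internal standard. Parent quantified by LC/MS/MS; cofactor-free controls included.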

[3] = Metabolic stability in mouse liver microsomes assessed as compound remaining at 5 uM after 60 mins by LC/MS/MS analysis in presence of UDPGA; assay type: ADME; conditions: 1 h
How it was run: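 Glucuronidation in mouse liver microsomes (0.5 mg/mL): 50 mM Tris-HCl pH 7.5, 8 mM MgCl2, 25 µg/mL alamethicin, pre-incubated at 37 °C. Started with 2 mM UDPGA (final), in duplicate, for 60 min. Quenched with cold acetonitrile plus internal standard; LC/MS/MS read-out, with cofactor-free controls.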

[4] = molecular target: T1, D-amino-acid oxidase; assay: Inhibition of DAAO (unknown origin); how it was run: as §1
[5] = tested on: Salmonella typhimurium; assay: Mutagenicity in Salmonella typhimurium TA100 by Ames test in absence of S9 mixture; assay type: toxicity, organism-based; conditions: salmonella enterica subsp. enterica serovar typhimurium
[6] = tested on: Salmonella typhimurium; assay: Mutagenicity in Salmonella typhimurium TA100 by Ames test in presence of S9 mixture; assay type: toxicity, organism-based; conditions: salmonella enterica subsp. enterica serovar typhimurium
[7] = AUClast in CD1 mouse at 30 mg/kg, iv; assay type: ADME, organism-based; set-up: dose 30 mg/kg, route intravenous, time 0 - last; conditions: in vivo
How it was run: (§2)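 Male CD1 mice, n = 3 per time point, dosed iv or po. About 1 mL blood taken by cardiac puncture into heparinized tubes, kept on wet ice, centrifuged 10 min at 800 g, 4 °C. Plasma stored at −80 °C; drug levels measured by HPLC–QTOF-MS.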

[8] = molecular target: T2, Glutamate NMDA receptor; GRIN1/GRIN2A (Homo sapiens) (UniProt Q05586+Q12879); assay: Inhibition of NMDA receptor agonist binding site (unknown origin) at 10 uM relative to control; assay type: protein-complex assay
[9] = tested on: Mus musculus; assay: Increase in plasma Cmax of D-serine in CD1 mouse at 30 mg/kg, po; assay type: ADME, organism-based; conditions: in vivo
[10] = molecular target: T3, MAO-B (Homo sapiens, UniProt P27338); assay: Inhibition of MAO-B (unknown origin) at 10 uM relative to control
T3 sequence (P27338 whole entry): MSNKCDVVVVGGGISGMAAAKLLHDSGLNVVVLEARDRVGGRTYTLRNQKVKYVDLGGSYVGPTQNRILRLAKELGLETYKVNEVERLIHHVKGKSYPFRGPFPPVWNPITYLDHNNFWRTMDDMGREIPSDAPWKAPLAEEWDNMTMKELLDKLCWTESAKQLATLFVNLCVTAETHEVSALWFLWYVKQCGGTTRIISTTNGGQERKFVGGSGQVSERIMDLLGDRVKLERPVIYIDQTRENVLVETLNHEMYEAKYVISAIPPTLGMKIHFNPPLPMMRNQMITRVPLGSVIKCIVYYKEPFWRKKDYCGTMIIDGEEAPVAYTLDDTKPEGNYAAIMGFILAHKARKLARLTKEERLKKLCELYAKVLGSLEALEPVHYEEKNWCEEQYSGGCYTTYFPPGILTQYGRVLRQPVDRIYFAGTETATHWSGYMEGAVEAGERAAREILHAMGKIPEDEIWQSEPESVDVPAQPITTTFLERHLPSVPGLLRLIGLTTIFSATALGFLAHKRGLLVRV

[11] = molecular target: T2, Glutamate NMDA receptor; GRIN1/GRIN2A (Homo sapiens); assay: Inhibition of NMDA receptor phencyclidine binding site (unknown origin) at 10 uM relative to control; assay type: protein-complex assay
[12] = molecular target: T4, Glycine receptor subunit alpha-1 (Homo sapiens) (UniProt P23415); assay: Inhibition of strychnine-sensitive glycine receptor (unknown origin) at 10 uM relative to control
T4 sequence (whole entry): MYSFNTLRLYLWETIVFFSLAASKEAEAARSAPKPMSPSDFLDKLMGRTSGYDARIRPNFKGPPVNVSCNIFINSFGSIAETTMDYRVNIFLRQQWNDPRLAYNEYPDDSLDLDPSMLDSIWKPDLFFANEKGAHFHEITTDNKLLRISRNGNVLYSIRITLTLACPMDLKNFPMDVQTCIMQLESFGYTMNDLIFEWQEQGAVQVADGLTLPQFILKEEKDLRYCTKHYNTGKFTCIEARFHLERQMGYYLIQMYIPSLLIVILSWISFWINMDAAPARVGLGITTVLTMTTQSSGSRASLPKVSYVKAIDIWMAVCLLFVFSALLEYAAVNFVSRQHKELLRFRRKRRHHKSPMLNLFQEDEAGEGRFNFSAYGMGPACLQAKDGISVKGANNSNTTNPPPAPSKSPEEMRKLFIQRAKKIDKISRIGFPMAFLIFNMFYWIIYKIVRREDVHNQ

[13] = AUClast in CD1 mouse at 30 mg/kg, po; assay type: ADME, organism-based; set-up: dose 30 mg/kg, route oral, time 0 - last; conditions: in vivo; how it was run: as §2
[14] = tested on: Mus musculus; assay: Ratio of drug level in brain to plasma in CD1 mouse at 30 mg/kg, po; assay type: ADME, organism-based
[15] = Tmax in CD1 mouse at 30 mg/kg, po; assay type: ADME, organism-based; conditions: in vivo; how it was run: as §2
[16] = molecular target: T2, Glutamate NMDA receptor; GRIN1/GRIN2A (Homo sapiens); assay: Inhibition of NMDA receptor glycine binding site (unknown origin) at 10 uM relative to control; assay type: protein-complex assay
[17] = tested on: Mus musculus; assay: Oral bioavailability in CD1 mouse at 30 mg/kg; assay type: ADME, organism-based; conditions: in vivo; how it was run: as §2
[18] = molecular target: T1, D-amino-acid oxidase; assay: Competitive inhibition of recombinant human DAAO expressed in HEK cells by double reciprocal plot analysis in presence of D-serine; set-up: species or system HEK293
How it was run: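 hDAAO was purified from HEK cell lysate by ion-exchange FPLC. […] Activity was read as the rate of absorbance change at 411 nm. The mode of inhibition and Ki came from a double reciprocal plot.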

[19] = tested on: Mus musculus; assay: Decrease in plasma clearance of D-serine in CD1 mouse assessed as D-serine AUC (0 to 6 hrs) at 30 mg/kg, po (R[…]microg.hr/ml); assay type: functional
[20] = molecular target: T2, Glutamate NMDA receptor; GRIN1/GRIN2A (Homo sapiens); assay: Inhibition of NMDA receptor MK801 binding site (unknown origin) at 10 uM relative to control; assay type: protein-complex assay
[21] = Volume of distribution in CD1 mouse at 30 mg/kg, iv; assay type: ADME, organism-based; conditions: in vivo; how it was run: as §2
[22] = molecular target: Voltage-gated inwardly rectifying potassium channel KCNH2 (Homo sapiens, UniProt Q12809); assay: Inhibition of human ERG up to 25 uM
Chain of Voltage-gated inwardly rectifying potassium channel KCNH2 (Q12809 whole entry): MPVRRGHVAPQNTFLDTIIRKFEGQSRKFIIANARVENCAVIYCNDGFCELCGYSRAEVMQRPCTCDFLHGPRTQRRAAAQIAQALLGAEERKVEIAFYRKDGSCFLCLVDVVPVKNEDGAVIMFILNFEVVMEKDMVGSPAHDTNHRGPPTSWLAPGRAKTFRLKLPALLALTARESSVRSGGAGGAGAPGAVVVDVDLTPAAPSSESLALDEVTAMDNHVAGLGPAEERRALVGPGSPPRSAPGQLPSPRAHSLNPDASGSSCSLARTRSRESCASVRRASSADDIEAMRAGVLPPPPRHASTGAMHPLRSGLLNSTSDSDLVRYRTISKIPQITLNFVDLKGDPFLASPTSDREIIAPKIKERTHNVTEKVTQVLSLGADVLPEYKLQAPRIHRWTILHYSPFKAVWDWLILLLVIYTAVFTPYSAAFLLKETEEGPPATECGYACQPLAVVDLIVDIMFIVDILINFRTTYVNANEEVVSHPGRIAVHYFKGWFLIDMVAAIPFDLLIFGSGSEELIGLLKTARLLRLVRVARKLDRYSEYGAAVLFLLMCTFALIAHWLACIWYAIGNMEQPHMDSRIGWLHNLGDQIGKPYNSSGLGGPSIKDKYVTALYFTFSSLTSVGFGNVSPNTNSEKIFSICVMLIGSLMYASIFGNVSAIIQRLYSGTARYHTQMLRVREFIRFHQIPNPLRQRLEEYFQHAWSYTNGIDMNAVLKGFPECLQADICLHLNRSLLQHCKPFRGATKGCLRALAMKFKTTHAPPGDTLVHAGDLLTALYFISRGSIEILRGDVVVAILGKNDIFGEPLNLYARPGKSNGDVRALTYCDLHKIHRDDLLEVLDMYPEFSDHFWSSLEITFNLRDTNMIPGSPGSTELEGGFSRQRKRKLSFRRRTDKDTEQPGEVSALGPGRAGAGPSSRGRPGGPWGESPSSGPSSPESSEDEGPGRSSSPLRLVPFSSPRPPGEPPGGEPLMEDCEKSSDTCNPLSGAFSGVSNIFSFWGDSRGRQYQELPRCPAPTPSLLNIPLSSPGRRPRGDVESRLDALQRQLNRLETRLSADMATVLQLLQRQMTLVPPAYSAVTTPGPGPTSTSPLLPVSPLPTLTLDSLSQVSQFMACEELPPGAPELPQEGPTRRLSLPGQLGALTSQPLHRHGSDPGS

[23] = Cmax in CD1 mouse at 30 mg/kg, po; assay type: ADME, organism-based; set-up: dose 30 mg/kg, route oral; conditions: in vivo; how it was run: as §2
[24] = Terminal half life in CD1 mouse at 30 mg/kg, iv; assay type: ADME, organism-based; conditions: in vivo, read-out: beta t1/2 (converted); how it was run: as §2
[25] = molecular target: T1, D-amino-acid oxidase; assay: Inhibition of recombinant human DAAO expressed in HEK cells in presence of 10 to 100 uM of FAD; assay type: cell-based; conditions: HEK293
How it was run: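 Reactions ran in 50 mM Tris pH 8.5 with 2% DMSO final, for 20 min at room temperature. Absorbance rate was read at 411 nm. IC50 was determined with FAD raised from 10 to 100 µM.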

[26] = molecular target: T5, MAO-A (Homo sapiens, UniProt P21397); assay: Inhibition of MAO-A (unknown origin) at 10 uM relative to control
T5 sequence (P21397 whole entry): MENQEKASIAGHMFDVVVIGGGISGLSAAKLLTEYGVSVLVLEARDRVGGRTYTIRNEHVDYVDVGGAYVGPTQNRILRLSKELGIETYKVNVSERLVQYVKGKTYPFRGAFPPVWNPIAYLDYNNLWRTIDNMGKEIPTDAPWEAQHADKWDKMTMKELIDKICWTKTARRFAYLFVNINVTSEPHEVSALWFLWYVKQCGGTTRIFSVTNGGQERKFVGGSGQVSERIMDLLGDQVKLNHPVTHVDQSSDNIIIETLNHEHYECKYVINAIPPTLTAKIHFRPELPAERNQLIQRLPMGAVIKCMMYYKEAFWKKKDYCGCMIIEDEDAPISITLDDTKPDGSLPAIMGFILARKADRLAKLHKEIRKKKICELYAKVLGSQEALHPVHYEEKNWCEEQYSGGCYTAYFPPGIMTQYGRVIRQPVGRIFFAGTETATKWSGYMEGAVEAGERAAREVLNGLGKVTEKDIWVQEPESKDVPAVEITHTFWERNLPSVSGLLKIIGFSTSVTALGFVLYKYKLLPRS

[27] = Clearance in CD1 mouse at 30 mg/kg, iv; assay type: ADME, organism-based; conditions: in vivo; how it was run: as §2
[28] = Volume of distribution in CD1 mouse at 10 mg/kg, iv; assay type: ADME, organism-based; conditions: in vivo; how it was run: as §2
[29] = Terminal half life in CD1 mouse at 10 mg/kg, iv; assay type: ADME, organism-based; conditions: in vivo, read-out: beta t1/2 (converted); how it was run: as §2
[30] = tested on: Mus musculus; assay: Dose normalized AUClast in CD1 mouse at 10 mg/kg, iv; assay type: ADME, organism-based; conditions: in vivo; how it was run: as §2

Compound: O=c1[nH]c(=O)n(CCc2ccccc2)nc1O
IC50 [1]: 70 nM
Stability [2]: >= 99%
Stability [3]: >= 99%

Compound: Cc1cccc(CCn2nc(O)c(=O)[nH]c2=O)c1
IC50 [1]: 70 nM

Compound: COc1cccc(CCn2nc(O)c(=O)[nH]c2=O)c1
IC50 [1]: 120 nM

Compound: O=c1[nH]c(=O)n(CCn2ccc3cccnc32)nc1O
IC50 [1]: 310 nM

Compound: CC(C)CCn1nc(O)c(=O)[nH]c1=O
IC50 [1]: 260 nM

Compound: O=c1[nH]c(=O)n(-c2ccccc2)nc1O
IC50 [1]: > 100000 nM

Compound: O=c1[nH]c(=O)n(CCc2ccccc2O)nc1O
IC50 [1]: 90 nM

Compound: CC(Cn1nc(O)c(=O)[nH]c1=O)c1ccccc1 (stereo not given)
IC50 [1]: 3300 nM

Compound: O=c1[nH]c(=O)n(CCc2cccc(C(F)(F)F)c2)nc1O
IC50 [1]: 100 nM

Compound: O=c1[nH]nc(CCc2cc(F)cc(F)c2)cc1O
Vd [28]: 0.5 L/kg
AUC(0-t) [13]: 3900 ng·h/mL
Tmax [15]: 15 min
half-life [29]: 12 min
Cmax [23]: 6600 ng/mL
Stability [2]: 92%
AUClast/dose [30]: 12.7 µg·h/mL

Continued, in another order:

IC50 [1]: 2800 nM
Compound: Cn1nc(O)c(=O)[nH]c1=O

IC50 [1]: 220 nM
Compound: O=c1[nH]c(=O)n(Cc2ccc3ccccc3c2)nc1O

IC50 [4]: 10000 nM
Compound: CO/N=C(\C(=O)N[C@@H]1C(=O)N2C(C(=O)O)=C(CSc3nc(=O)c(=O)[nH]n3C)CS[C@H]12)c1csc(N)n1 [CEFTRIAXONE]

IC50 [1]: 50 nM
Compound: O=c1[nH]c(=O)n(CCc2ccc(-c3ccccc3)cc2)nc1O

AUC(0-t) [7]: 16300 ng·h/mL
inhibition [8]: < 5%
Activity [9]: Not Active
inhibition at 10 µM [10]: ≤ 5%
inhibition [11]: < 5%
inhibition [12]: < 5%
AUC(0-t) [13]: 12900 ng·h/mL
BPR [14]: 0.01
Tmax [15]: 4.8 min
inhibition [16]: 22%
F [17]: 79%
Ki [18]: 60 nM
inhibition [20]: < 5%
Vd [21]: 0.8 L/kg
Cmax [23]: 13800 ng/mL
Stability [2]: >= 99%
half-life [24]: 54 min
inhibition [25]: Active
inhibition at 10 µM [26]: ≤ 5%
Stability [3]: >= 99%
clearance [27]: 10.2 mL/min/kg
Compound: O=c1[nH]c(=O)n(Cc2cccc3ccccc23)nc1O
Activity [5]: Non-toxic
Activity [6]: Non-toxic
Activity [19]: 96.9 µg·h/mL
inhibition (INH) [22]: Not Active

IC50 [1]: 50 nM
Compound: O=c1[nH]c(=O)n(CCc2ccc(F)cc2)nc1O

IC50 [1]: 850 nM
Compound: O=C(Cn1nc(O)c(=O)[nH]c1=O)c1ccccc1

IC50 [1]: 470 nM
Compound: O=c1[nH]c(=O)n(CC(O)c2ccccc2)nc1O (stereo not given)
